# Measurements collected from several papers.
# Each line is one published result; the experiments were not run side by side.
# Target: Serine/threonine-protein kinase TAO3 (TAOK3, Homo sapiens, UniProt Q9H2K8)
# Sequence (Q9H2K8 1-898, as in one of the studies): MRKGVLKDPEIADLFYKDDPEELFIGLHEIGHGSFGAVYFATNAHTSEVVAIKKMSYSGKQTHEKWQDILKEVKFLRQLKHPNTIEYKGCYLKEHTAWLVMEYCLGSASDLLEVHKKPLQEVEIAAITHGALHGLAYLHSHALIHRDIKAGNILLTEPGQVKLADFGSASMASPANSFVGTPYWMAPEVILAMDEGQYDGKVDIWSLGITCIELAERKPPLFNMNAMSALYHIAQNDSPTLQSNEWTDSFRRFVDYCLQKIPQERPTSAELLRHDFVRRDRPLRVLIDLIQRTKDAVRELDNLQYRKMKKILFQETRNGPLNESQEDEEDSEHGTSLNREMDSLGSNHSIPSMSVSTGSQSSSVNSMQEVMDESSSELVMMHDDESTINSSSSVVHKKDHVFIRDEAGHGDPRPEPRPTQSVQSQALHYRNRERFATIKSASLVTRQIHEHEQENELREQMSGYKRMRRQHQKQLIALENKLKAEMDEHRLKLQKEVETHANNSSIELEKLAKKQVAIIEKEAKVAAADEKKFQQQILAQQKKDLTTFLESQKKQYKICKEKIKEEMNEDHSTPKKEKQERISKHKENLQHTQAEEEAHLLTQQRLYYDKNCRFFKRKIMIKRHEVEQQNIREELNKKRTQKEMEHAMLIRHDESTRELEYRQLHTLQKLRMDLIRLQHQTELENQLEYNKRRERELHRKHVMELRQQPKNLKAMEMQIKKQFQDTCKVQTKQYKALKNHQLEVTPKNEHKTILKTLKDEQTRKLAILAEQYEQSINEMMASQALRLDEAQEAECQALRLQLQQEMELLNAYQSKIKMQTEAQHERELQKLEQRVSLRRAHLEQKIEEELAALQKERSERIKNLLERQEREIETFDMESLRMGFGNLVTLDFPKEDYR
Structure (SMILES),assay,setting,measurement,value
Cn1cc(-c2cccc(N3CCc4c(sc5c4CC(C)(C)C5)C3=O)c2CO)cc(Nc2ccncn2)c1=O,"enzyme activity, inhibitor",1 µM,inhibition,1%
Cn1cncc1[C@](O)(COc1ccc(C#N)cc1-c1ccc(OC(F)(F)F)cc1)c1ccc(C#N)cc1,"cell-free assay, competition with immobilised ligand",1 µM,remaining binding,87%
Cn1cc(-c2cc(F)cc(N3CCn4c(cc5c4CCCC5)C3=O)c2CO)cc(Nc2ccc(N3CCN(C4COC4)CC3)cn2)c1=O,"enzyme activity, inhibitor",0.1 µM,inhibition,-6%
Cc1nn(C)cc1-c1nc2c(N3CCN(Cc4ccc(Cl)cc4)CC3)c(Cl)cnc2[nH]1,"binding, competition with immobilised ligand",1 µM,remaining binding,87%
N#CC1(c2ccccn2)CCN(Cc2cc(C(=O)O)c(=O)n3ccccc23)CC1,"cell-free assay, competition with immobilised ligand",1 µM,remaining binding,78%
O=c1[nH]c2ccccc2n1C1CCN(Cc2ccc(-c3[nH]c4cc5ncnc5cc4nc3-c3ccccc3)cc2)CC1,cell-free assay,0.5 µM,remaining signal,111%
Nc1ncc(-c2nc(N3CCOCC3)nc(N3CCOCC3)n2)c(C(F)F)n1,"binding, competition with immobilised ligand",10 µM,remaining binding,70%
CC(C)(C)c1cc(C=C(C#N)C#N)cc(Br)c1O,"enzyme activity, inhibitor",0.5 µM,remaining activity,122%
COc1ncccc1-c1cnn2ccc(N3CCN(C(=O)OC(C)C)CC3)nc12,"binding, competition with immobilised ligand",1 µM,remaining binding,75%
